What was measured:
Liver microsome [1] = test: Drug level in rat liver microsomes assessed as compound retention time treated with 0.5 uM I-387 after 2 hrs by LC-MS/MS analysis; format: ADME
Method in brief: (§1)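 Pooled liver microsomes (1 mg/ml protein) incubated with 0.5 µM substrate and 3 mM NADPH in 65 mM potassium phosphate, pH 7.4, 1% methanol, at 37°C for 2 h. Stopped with ice-cold acetonitrile containing internal standard, centrifuged. Supernatant analysed by LC-MS/MS on a C18 column, 15-min gradient, with product ion scans for metabolite identification.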

Liver = test: Drug level in mouse liver microsomes assessed as compound retention time treated with 0.5 uM I-387 after 2 hrs by LC-MS/MS analysis; format: ADME; method in brief: as §1
Liver microsome [2] = test: Drug level in dog liver microsomes assessed as compound retention time treated with 0.5 uM I-387 after 2 hrs by LC-MS/MS analysis; format: ADME, Canis lupus familiaris; method in brief: as §1
[3] = Drug level in monkey liver microsomes assessed as compound retention time treated with 0.5 uM I-387 after 2 hrs by LC-MS/MS analysis; format: ADME, Macaca mulatta; details: rhesus monkey; method in brief: as §1
[4] = Retention time of the compound at 0.5 uM by LC-MS/MS analysis; format: physicochemical
Method in brief: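 After a 2 h incubation at 37°C with liver microsomes (1 mg/ml protein, 3 mM NADPH, 0.5 μM substrate, pH 7.4 phosphate buffer), samples were quenched with acetonitrile and centrifuged. Supernatant separated on a C18 column (15 min run, linear gradient 100% A to 100% B over 7 min) with LC-MS/MS ion trap detection.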

Liver microsome [5] = test: Drug level in human liver microsomes assessed as compound retention time treated with 0.5 uM I-387 after 2 hrs by LC-MS/MS analysis; format: ADME; method in brief: as §1

- Drug metabolism (Liver microsome [1]): metabolite_detected
- Drug metabolism (Liver): metabolite_detected
- Drug metabolism (Liver microsome [2]): metabolite_detected
- Drug metabolism [3]: metabolite_detected
- Retention_time [4]: 10.5 min
- Drug metabolism (Liver microsome [5]): metabolite_detected
Compound: COc1cc(C(O)c2cccc(-c3cc4ccccc4[nH]3)c2)cc(OC)c1OC (stereo unspecified)

Reference: ChEMBL document CHEMBL3526142, “Biotransformation of a novel antimitotic agent, I-387, by mouse, rat, dog, monkey, and human liver microsomes and in vivo pharmacokinetics in mice” (Drug Metab Dispos, 2011)
